EphB4 antag – EphB4-ephrin-B2 interaction antagonism. EphB4 LBD / TNYL-RAW-Alexa532 peptide, fluorescence polarization. inhibition, % at 7 µM. 97,000 tested, 0.15% active;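 active = inhibition above the screen-wide mean inhibition plus 3 SD, cut at about 15% in these data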;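 note: 0% = DMSO wells and 100% = excess unlabeled TNYL-RAW peptide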
PLK1 kinase inh – blocks human PLK1 kinase activity. recombinant PLK1 kinase, TR-FRET peptide phosphorylation. inhibition, % at 10 µM. AID 619. P53350. 97,000 tested, 0.53% active;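 active = inhibition of 50% or more in the single-concentration screen; inactive = inhibition below 50%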;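 note: 0% = DMSO max control and 100% = H-89 dihydrochloride min control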
PLK1 PBD inh – blocks phosphopeptide binding to human Plk1 polo box domain | Plk1 PBD phosphopeptide binding, fluorescence polarization | AID 693 | P53350 | 97,000 tested, 0.13% active | inhibition, %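 (tested at about 20 µM)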; in the data active = inhibition above about 34%, passing the limit was not always enough
FAK blocker – FAK (human) kinase inhibition; biochemical FAK kinase activity assay; AID 727; 97,000 tested, 0.84% active; Q05397; inhibition, %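 (tested at 7 µM)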; in the data active = inhibition above about 19%;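 note: 0% = DMSO and 100% = reference compound high control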
Rev-RRE block – inhibitors of HIV-1 Rev-RRE RNA interaction; Rev peptide-RRE RNA binding, FRET; P05866; inhibition, % at 8 µM; 97,000 tested, 0.79% active;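 active = inhibition above the screen-wide mean plus 3 SD, cut at about 35% in these data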;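 note: 0% = median DMSO wells and 100% = median Neomycin B control wells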
Target sequence (P05866 whole entry, looked up): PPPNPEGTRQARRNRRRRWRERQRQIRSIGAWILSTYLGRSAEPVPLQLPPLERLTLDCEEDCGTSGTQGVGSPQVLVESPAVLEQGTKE
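Assay system: labelled RRE RNA duplex and labelled Rev peptide / Medium: HEPES pH 7.5 salt buffer with EDTA / Reagent: labelled Rev peptide / Schedule: 5 + 15 min at 25 °C / Signal: FRET, excitation 480 nm, emission 540 nm donor and 671 nm acceptor / Benchmarks: DMSO and neomycin B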
hDAT+cocaine – modulates human dopamine transporter uptake under cocaine; Q01959; LLC-PK1 hDAT cells, [14C]-dopamine uptake with cocaine IC80; actives deviate in either direction; B-score at 10 µM; 110,000 tested, 1.3% active; AID 449768;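 active = Z score or B-score, a plate-position-corrected score, falls beyond the plate's 99.7% confidence bounds, in either direction; inactive = both scores lie inside the 99.7% bounds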;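 note: scored against the spread of the other compound wells on the same plate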
* = called active by the depositor; / = no result given; [ ] = another dose, or the depositor's remark. Hits are enriched below; roughly 3.2% of the tested compounds scored in any of these assays.

SMILES	EphB4 antag	PLK1 kinase inh	PLK1 PBD inh	FAK blocker	Rev-RRE block	hDAT+cocaine
CCOc1cc(/C=C2\C(=O)N(c3nc(-c4ccc(Br)cc4)cs3)N=C2c2ccccc2)ccc1O	6	-20	4	3	58*	/
CCn1c(SCc2ccc(F)cc2)nnc1-c1nn(-c2ccccc2)ccc1=O	3	-8	-4	1	1	0.78
COc1ccc(Cn2nnnc2C(c2cc3ccc(OC)cc3[nH]c2=O)N2CCC(C)CC2)cc1 (stereo unspecified)	16*	9	-16	0	29	1.9
Brc1cccc(-c2nc(-c3ccncc3)no2)c1	/	/	/	/	/	1.6
COc1cc(/C=c2\s/c(=C(/C#N)C(=O)N3CCCC3)n(-c3ccccc3)c2=O)ccc1O	-5	-18	-63	-5	46*	0.026
Cc1ccc(-c2c3c(=O)n(C)c(=O)n(C)c3c3nnc4ccccc4n23)cc1	5	-12	-2	0	23	/
Cc1nn(-c2cccc(C(F)(F)F)c2)c(Cl)c1/C=N/n1cnnc1	-4	-3	-6	-1	36*	0.96
C#CCn1c(=NC(=O)CN2C(=O)CCC2=O)sc2cccc(C)c21	-2	62*	-39	4	-2	0.44
COc1ccccc1NC(=O)CCC(=O)Nc1nnc(C(F)(F)F)s1	0	2	14	-4	0	-1.4
O=C(COC(=O)c1cccnc1Cl)c1cccc(Cl)c1	-2	-10	-1	0	0	0.38
O=c1oc2ccccc2cc1-c1nnc(NCc2ccco2)s1	-4	4	-11	7	44*	-0.72
Cc1cc(C)nc(SCC(=O)Nn2cnnc2)n1	/	/	/	/	/	0.88
O=C(Nc1ccc2c(c1)OCCO2)NC1(C(F)(F)F)Oc2ccccc2O1	-3	-11	3	0	0	-3*
CC[C@H]1CC2CN3CCc4c([nH]c5c([C@H]6C[C@H]7[C@H](CC)CN(C)[C@@H](Cc8c6[nH]c6ccccc86)[C@H]7C(=O)OC)c(OC)ccc45)C(C(=O)OC)(C2)C13	/	/	/	/	/	-0.76
COc1ccc(CCNc2oc(-c3ccccc3OC)nc2C#N)cc1	-6	-11	6	2	8	1.4
CCn1c(-c2ccc(F)cc2)cnc1SCC(=O)N1CCCCC1C (stereo unspecified)	5	-7	-17	-1	3	1.1
COc1ccc(CNCC(O)(c2ccc(Cl)cc2)c2ccc(Cl)cc2)cc1OC	-5	8	2	0	63*	2
COC(=O)c1ccc(-n2nnnc2SCC(=O)Nc2cc(OC)ccc2OC)cc1	1	-12	4	1	1	0.42
O=C(Cn1c(=O)oc2cc(S(=O)(=O)N3CCCC3)ccc21)Nc1ccc(C(F)(F)F)cc1	0	-1	-17	14	7	-0.29
C/C=C(\C)C(=O)Nc1cccc(C2=NOC3(C2)C[C@H](C(N)=O)N(C(=O)C(c2ccccc2)c2ccccc2)C3)c1 (stereo partly specified)	/	/	/	/	/	0.65
COC(=O)c1nn(-c2ccc(OC)cc2)c(=O)cc1Oc1cccc(Cl)c1	-7	-11	-28	-2	9	-0.99
CN1C(=O)NC(c2ccccc2)C2=C1CN(c1ccc3ccccc3c1)C2=O (stereo unspecified)	0	-15	-2	18	-4	-0.79
COCCn1c(N)c(C(=O)OCc2ccccc2)c2nc3ccccc3nc21	1	-19	1	0	17	2.8
CCOC(=O)N1CCC(Nc2c(OCC)c(=O)c2=O)CC1	-6	69*	-1	-6	3	0.052
C=C(C)c1sc(-c2ccc(Cl)cc2)nc1C	/	/	/	/	/	-0.57
SMILES	EphB4 antag	PLK1 kinase inh	PLK1 PBD inh	FAK blocker	Rev-RRE block	hDAT+cocaine
COc1ccccc1NC(=O)N(Cc1ccco1)Cc1cc2cc(C)cc(C)c2[nH]c1=O	7	-2	-17	9	0	2.2
COc1cc(NC(=S)N2CCN(C(c3ccccc3)c3ccccc3)CC2)cc(OC)c1	-7	-18	-24	-1	-9	1.3
COc1ccc(NC(=O)CSc2nccn2-c2cccc(OC)c2)cc1	2	12	15	-1	4	-0.66
Cc1nc(C(=O)O)sc1C1(C)CC(c2cccc([N+](=O)[O-])c2)=NO1 (stereo unspecified)	/	/	/	/	/	0.013
CN=Cc1nc(-c2ccccc2)oc1O	-5	-9	-1	2	5	-1
CCNC(=O)n1nccc1C(C)Oc1ccccc1 (stereo unspecified)	0	-5	1	3	0	0.54
CCCCNc1c2c3c(cccc3n(C)c1=O)C(=O)c1ccccc1-2	15	-129	-138	6	142*[fluorescence artefact?]	1.1
COc1ccc(-c2nnn(CC(=O)N(CC(=O)NC3CCCC3)c3cccc(C)c3)n2)cc1OC	-4	-3	25	3	5	2.8*
CCCn1nc2cc(C(=O)NC3CCc4ccccc43)ccc2c1OCC (stereo unspecified)	2	-13	-18	-2	3	2.3*
CN(C)CCCNCC(=O)Nc1ccccc1N1CCOCC1	-5	-3	10	-1	5	-7.7*
O=C(NCc1ccccc1)NC1(C(=O)N2CCN(c3ccccc3)CC2)CCCCC1	8	-4	23	9	7	0.97
O=C(Cc1ccccc1)Nc1ccccc1N1CCOCC1	-5	-1	-5	-2	2	0.26
CCN(CC)C(=O)CC(c1ccc2c(c1)OCO2)c1c(OC)cc(OC)c2ccc(=O)oc12 (stereo unspecified)	/	/	/	/	/	2.7*
CN(C)c1nccc(Nc2ccccc2)c1C#N	16*	-3	-14	0	-2	0.79
O=C(COc1cccc2ccccc12)N1c2ccccc2CCc2ccccc21	7	-11	-23	5	6	2.3
COc1ccc(C2N(c3ccccn3)C(=O)C3CCCN32)c(OC)c1 (stereo unspecified)	1	-4	-10	5	11	-1
O=C(OCc1cc(=O)n2c(n1)sc1ccccc12)c1ccc2c(=O)n3c(nc2c1)CCC3	/	/	/	/	/	-0.42
NC(=O)c1ccsc1NC(=O)COC(=O)Cc1cccc2ccccc12	-1	-10	-7	0	15	-0.13
COC(=O)NC(=S)Nc1ccc(Oc2ccc(Cl)cc2Cl)c(Cl)c1	4	-1	-27	-1	-2	-0.16
O=c1c2ccccc2nc2sc3ccccc3n12	3	-1	10	20*	12	0.82
COc1ccc2[nH]c(=O)c(CN(Cc3nnnn3Cc3ccco3)C3CCCCC3)cc2c1	-9	1	8	1	17	1.9
Nn1c(Nc2ccccc2)nc2ccccc21	-5	-10	18	-3	5	1.7
Cc1ccc(N2CC(c3nc4ccccc4n3C)CC2=O)cc1C (stereo unspecified)	4	-5	-5	-4	-3	1.3
Cc1nc(N)sc1-c1csc(Nc2ccccn2)n1	0	4	1	2	7	4.6*
